From ChEMBL document CHEMBL1122109, “Monophenolic octahydrobenzo[f]quinolines: central dopamine- and serotonin-receptor stimulating activity” (1982)
Activity calls are given as the source filed them. The rule behind the calls is not given here.

Experiments:
Rattus norvegicus [1] = species: Rattus norvegicus; assay: ED50 value was measured as dose required to produce a half-maximal reduction of Dopa accumulation in the striatum of reserpinized rat brain.; assay type: functional
Rattus norvegicus [2] = species: Rattus norvegicus; assay: Motor activity was measured in the reserpinized rats as counts/60 min.; assay type: functional
In short: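 Male Sprague-Dawley rats (200-300 g) received reserpine 10 mg/kg ip 6 h before testing and DL-α-methyl-p-tyrosine methyl ester HCl 250 mg/kg ip 1 h before. Test drug was given sc in the neck: trans derivatives at 1 mg/kg (3100 nmol/kg), cis at 10 mg/kg (31000 nmol/kg), n = 4. Rats were placed singly in motility meters immediately and activity recorded for 60 min; means ± SEM.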

Rattus norvegicus [3] = species: Rattus norvegicus; assay: ED50 value was measured as dose required to produce a half-maximal reduction of Dopa accumulation in limbic area of reserpinized rat brain.; assay type: functional
Rattus norvegicus [4] = species: Rattus norvegicus; assay: Percent reduction of hemispheres in cortex was measured in the brain of reserpinized rats; I is Inactive, no significant effect at doses approximately 40 times the ED50 for Dopa accumulation; assay type: functional, organism-based
Rattus norvegicus [5] = species: Rattus norvegicus; assay: ED50 value was measured as dose required to produce a half-maximal reduction of Dopa accumulation in the striatum of reserpinized rat brain; I is Inactive, no significant effect at doses approximately 10 times the ED50 for Dopa accumulation; assay type: functional, organism-based
Rattus norvegicus [6] = species: Rattus norvegicus; assay: ED50 value was measured as dose required to produce a half-maximal reduction of Dopa accumulation in limbic area of reserpinized rat brain; I is Inactive, no significant effect at doses approximately 10 times the ED50 for Dopa accumulation; assay type: functional, organism-based
Rattus norvegicus [7] = species: Rattus norvegicus; assay: ED50 value was measured as dose required to produce a half-maximal reduction of Serotonin (5-HTP) accumulation in limbic area of reserpinized rat brain; I is Inactive, no significant effect at doses approximately 40 times the ED50 for Dopa accumulation; assay type: functional, organism-based
Rattus norvegicus [8] = species: Rattus norvegicus; assay: ED50 value was measured as dose required to produce a half-maximal reduction of Serotonin (5-HTP) accumulation in striatum of reserpinized rat brain; I is Inactive, no significant effect at doses approximately 40 times the ED50 for Dopa accumulation; assay type: functional, organism-based
Rattus norvegicus [9] = assay: ED50 value was measured as dose required to produce a half-maximal reduction of Serotonin (5-HTP) accumulation in limbic area of reserpinized rat brain; I is Inactive at 45000 nmol/kg; assay type: functional, organism-based
Rattus norvegicus [10] = assay: ED50 value was measured as dose required to produce a half-maximal reduction of Serotonin (5-HTP) accumulation in striatum of reserpinized rat brain; I is Inactive at 45000 nmol/kg; assay type: functional, organism-based
Rattus norvegicus [11] = assay: ED50 value was measured as dose required to produce a half-maximal reduction of Dopa accumulation in the striatum of reserpinized rat brain; Maximal reduction of Dopa could not be obtained. 60% reduction from control level at 12500 nmol/Kg; assay type: functional, organism-based
Rattus norvegicus [12] = assay: Percent reduction of hemispheres in cortex was measured in the brain of reserpinized rats.*: No significant effect at doses approximately 40 times the ED50; IA is Inactive at 45000 nmol/kg; assay type: functional, organism-based
Rattus norvegicus [13] = assay: ED50 value was measured as dose required to produce a half-maximal reduction of Dopa accumulation in limbic area of reserpinized rat brain; Maximal reduction of Dopa could not be obtained. 40% reduction from control level at 12500 nmol/Kg; assay type: functional, organism-based
Rattus norvegicus [14] = species: Rattus norvegicus; assay: ED50 for 5-HTP in cortex hemispheres was measured in the brain of reserpinized rats.
Rattus norvegicus [15] = species: Rattus norvegicus; assay: ED50 value was measured as dose required to produce a half-maximal reduction of Dopa accumulation in the striatum of reserpinized rat brain; I is Inactive, no significant effect at doses approximately 40 times the ED50 for Dopa accumulation; assay type: functional, organism-based
Rattus norvegicus [16] = species: Rattus norvegicus; assay: ED50 value was measured as dose required to produce a half-maximal reduction of Dopa accumulation in limbic area of reserpinized rat brain; I is Inactive, no significant effect at doses approximately 40 times the ED50 for Dopa accumulation; assay type: functional, organism-based
Rattus norvegicus [17] = species: Rattus norvegicus; assay: ED50 value was measured as dose required to produce a half-maximal reduction of Serotonin (5-HTP) accumulation in limbic area of reserpinized rat brain; assay type: functional
Rattus norvegicus [18] = species: Rattus norvegicus; assay: ED50 value was measured as dose required to produce a half-maximal reduction of Serotonin (5-HTP) accumulation in striatum of reserpinized rat brain; assay type: functional
Rattus norvegicus [19] = species: Rattus norvegicus; assay: Percent reduction of hemispheres in cortex was measured in the brain of reserpinized rats.*: No significant effect at doses approximately 40 times the ED50; I is Inactive, no significant effect at doses approximately 40 times the ED50 for Dopa ac cumulation; assay type: functional, organism-based
Rattus norvegicus [20] = assay: ED50 value was measured as dose required to produce a half-maximal reduction of Dopa accumulation in limbic area of reserpinized rat brain; I is Inactive at 500 nmol/kg; assay type: functional, organism-based
Rattus norvegicus [21] = assay: ED50 value was measured as dose required to produce a half-maximal reduction of Dopa accumulation in the striatum of reserpinized rat brain; I is Inactive at 500 nmol/kg; assay type: functional, organism-based
Rattus norvegicus [22] = assay: ED50 value was measured as dose required to produce a half-maximal reduction of Serotonin (5-HTP) accumulation in limbic area of reserpinized rat brain; I is Inactive at 2800 nmol/kg; assay type: functional, organism-based
Rattus norvegicus [23] = assay: ED50 value was measured as dose required to produce a half-maximal reduction of Serotonin (5-HTP) accumulation in striatum of reserpinized rat brain; I is Inactive at 2800 nmol/kg; assay type: functional, organism-based
Rattus norvegicus [24] = assay: Percent reduction of hemispheres in cortex was measured in the brain of reserpinized rats; I is Inactive at 2800 nmol/kg; assay type: functional, organism-based
Rattus norvegicus [25] = species: Rattus norvegicus; assay: ED50 value was measured as dose required to produce a half-maximal reduction of Serotonin (5-HTP) accumulation in limbic area of reserpinized rat brain; I is Inactive, no significant effect at doses approximately 10 times the ED50 for Dopa accumulation; assay type: functional, organism-based
Rattus norvegicus [26] = species: Rattus norvegicus; assay: ED50 value was measured as dose required to produce a half-maximal reduction of Serotonin (5-HTP) accumulation in striatum of reserpinized rat brain; I is Inactive, no significant effect at doses approximately 10 times the ED50 for Dopa accumulation; assay type: functional, organism-based
Rattus norvegicus [27] = assay: ED50 value was measured as dose required to produce a half-maximal reduction of Dopa accumulation in the striatum of reserpinized rat brain; I is Inactive at 2800 nmol/kg; assay type: functional, organism-based
Rattus norvegicus [28] = assay: ED50 value was measured as dose required to produce a half-maximal reduction of Dopa accumulation in limbic area of reserpinized rat brain; I is Inactive at 2800 nmol/kg; assay type: functional, organism-based
Rattus norvegicus [29] = species: Rattus norvegicus; assay: Percent reduction of hemispheres in cortex was measured in the brain of reserpinized rats; I is Inactive, no significant effect at doses approximately 10 times the ED50 for Dopa accumulation; assay type: functional, organism-based
Rattus norvegicus [30] = assay: ED50 value was measured as dose required to produce a half-maximal reduction of Serotonin (5-HTP) accumulation in limbic area of reserpinized rat brain; I is Inactive at 11300 nmol/Kg; assay type: functional, organism-based
Rattus norvegicus [31] = assay: ED50 value was measured as dose required to produce a half-maximal reduction of Serotonin (5-HTP) accumulation in striatum of reserpinized rat brain; I is Inactive at 11300 nmol/Kg; assay type: functional, organism-based
Rattus norvegicus [32] = assay: Percent reduction of hemispheres in cortex was measured in the brain of reserpinized rats; I is Inactive at 11300 nmol/Kg; assay type: functional, organism-based
Rattus norvegicus [33] = species: Rattus norvegicus; assay: Percent reduction of hemispheres in cortex was measured in the brain of reserpinized rats.*: No significant effect at doses approximately 40 times the ED50; assay type: functional
[34] = Rattus norvegicus, Striatum, read-out: ED50
[35] = Rattus norvegicus, Brain, read-out: ED50

Compound | ED50 (Rattus norvegicus [1]; [34]) | Motor activity (Rattus norvegicus [2]) | ED50 (Rattus norvegicus [3]; [35]) | Hemispheres reduction (Rattus norvegicus [4]) | ED50 (Rattus norvegicus [7]) | ED50 (Rattus norvegicus [8]) | also measured
CN1CCc2cccc3c2[C@H]1Cc1ccc(O)c(O)c1-3 [APOMORPHINE] | 0.22 µmol/kg | 624 | 0.19 µmol/kg | inactive | – | – | –
CCCN(CCC)[C@@H]1CCc2ccc(O)cc2C1 | 0.17 µmol/kg | – | 0.18 µmol/kg | – | – | – | –
CCCN1CCCC2c3c(O)cccc3CCC21 (stereo in doubt; 17) [listing 1 of 2 here] | – | – | – | – | – | – | ED50 (Rattus norvegicus [5]): inactive; ED50 (Rattus norvegicus [6]): inactive
CCCN(CCC)C1CCc2ccc(O)cc2C1 (configuration not stated) | 0.03 µmol/kg | – | 0.027 µmol/kg | inactive | inactive | inactive | –
CCCN1CCCC2c3cccc(O)c3CCC21 (stereo in doubt; 6) [listing 1 of 2 here] | – | – | – | – | – | – | ED50 (Rattus norvegicus [9]): inactive; ED50 (Rattus norvegicus [10]): inactive; ED50 (Rattus norvegicus [11]): Weak activity; Hemispheres reduction (Rattus norvegicus [12]): inactive; ED50 (Rattus norvegicus [13]): Weak activity
CCCN1CCCC2c3cc(O)ccc3CCC21 (stereo in doubt; 9) [listing 1 of 2 here] | – | – | – | inactive | inactive | inactive | –
CCCN(CCC)C1CCc2cccc(O)c2C1 (configuration not stated) [8-OH-DPAT] | – | – | – | – | – | – | ED50 (Rattus norvegicus [14]): 68 nmol/kg; ED50 (Rattus norvegicus [15]): inactive; ED50 (Rattus norvegicus [16]): inactive; ED50 (Rattus norvegicus [17]; [35]): 0.048 µmol/kg; ED50 (Rattus norvegicus [18]; [34]): 0.045 µmol/kg
CCCCN1CCCC2c3cccc(O)c3CCC21 (configuration not stated) | 0.07 µmol/kg | 418 | 0.08 µmol/kg | – | inactive | inactive | Hemispheres reduction (Rattus norvegicus [19]): inactive
CCCN1CCCC2c3c(O)cccc3CCC21 (stereo in doubt; 18) [listing 1 of 2 here] | – | – | – | – | – | – | ED50 (Rattus norvegicus [20]): inactive; ED50 (Rattus norvegicus [21]): inactive
CCCN1CCCC2c3ccc(O)cc3CCC21 (configuration not stated) | 0.53 µmol/kg | 179 | 0.54 µmol/kg | – | – | – | ED50 (Rattus norvegicus [22]): inactive; ED50 (Rattus norvegicus [23]): inactive; Hemispheres reduction (Rattus norvegicus [24]): inactive; ED50 (Rattus norvegicus [25]): inactive; ED50 (Rattus norvegicus [26]): inactive; ED50 (Rattus norvegicus [27]): inactive; ED50 (Rattus norvegicus [28]): inactive; Hemispheres reduction (Rattus norvegicus [29]): inactive
CCCN(CCC)C1CCc2c(O)cccc2C1 (configuration not stated) [5-OH-DPAT] | 0.009 µmol/kg | 688 | 0.011 µmol/kg | inactive | inactive | inactive | –
CCCN1CCCC2c3cccc(O)c3CCC21 (stereo in doubt; 7) [listing 1 of 2 here] | – | – | – | inactive | inactive | inactive | –
CCCN1CCCC(c2cccc(O)c2)C1 (configuration not stated) | 3.6 µmol/kg | – | 3.6 µmol/kg | inactive | inactive | inactive | –
CCCN1CCCC2c3cccc(O)c3CCC21 (stereo in doubt; 7) [listing 2 of 2 here] | 0.13 µmol/kg | 327 | 0.13 µmol/kg | – | – | – | –
CCCN1CCCC2c3cc(O)ccc3CCC21 (stereo in doubt; 8) [listing 1 of 2 here] | – | – | – | – | – | – | ED50 (Rattus norvegicus [30]): inactive; ED50 (Rattus norvegicus [31]): inactive; Hemispheres reduction (Rattus norvegicus [32]): inactive
CCCN1CCCC2c3c(O)cccc3CCC21 (stereo in doubt; 18) [listing 2 of 2 here] | – | – | – | – | – | – | Hemispheres reduction (Rattus norvegicus [33]): 160; ED50 (Rattus norvegicus [17]): 230 nM/kg; ED50 (Rattus norvegicus [18]): 180 nM/kg
CCCN1CCCC2c3cc(O)ccc3CCC21 (stereo in doubt; 8) [listing 2 of 2 here] | – | – | – | – | – | – | ED50 (Rattus norvegicus [1]): 3400 nM/kg; ED50 (Rattus norvegicus [3]): 2000 nM/kg
CCCN1CCCC2c3c(O)cccc3CCC21 (stereo in doubt; 17) [listing 2 of 2 here] | – | – | – | – | – | – | Hemispheres reduction (Rattus norvegicus [33]): 4500; ED50 (Rattus norvegicus [17]): 3400 nM/kg; ED50 (Rattus norvegicus [18]): 3400 nM/kg
CCCN1CCCC2c3cccc(O)c3CCC21 (stereo in doubt; 6) [listing 2 of 2 here] | – | 17 | – | – | – | – | –
CCCN1CCCC2c3cc(O)ccc3CCC21 (stereo in doubt; 9) [listing 2 of 2 here] | – | 365 | – | – | – | – | ED50 (Rattus norvegicus [1]): 12 nM/kg; ED50 (Rattus norvegicus [3]): 8 nM/kg
